From ChEMBL document CHEMBL1156509, “Survival in the presence of antifungals: genome-wide expression profiling of Aspergillus niger in response to sublethal concentrations of caspofungin and fenpropimorph” (2007)
Calls of active or inactive are those of the source.

Key:
[1] = test system: Aspergillus niger; experiment: Antifungal activity against Aspergillus niger RD6.47 at 104.2 ug/mL by microtiter plate; type: functional, organism-based
Method in brief: (§1)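 Reporter conidia (2×10^4 per well) were pre-grown 6 h at 37 °C in 2× CM in glass-bottom plates. An equal volume of a 2-fold dilution series (seven concentrations) was added, then 3 h at 30 °C. Medium was discarded and adherent germlings imaged. Growth inhibition was scored 0/1/2 from hyphal length.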

[2] = test system: Aspergillus niger; experiment: Induction of GFP tagged PagsA-H2B expression in Aspergillus niger RD6.47 at 104.2 ug/mL by fluorescence microscopy; type: functional, organism-based
Method in brief: (§2)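 agsA promoter-GFP reporters, cytoplasmic (JvD1.1) or nuclear H2B-targeted (RD6.47). Germlings pre-grown 6 h at 37 °C in 2× CM, exposed 3 h at 30 °C to seven 2-fold dilutions. GFP levels were scored by fluorescence microscopy as 0 (basal), 1 (intermediate) or 2 (high). Controls: gpdA-H2B-GFP strain MA26.1 (positive), N402 (negative).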

[3] = test system: Aspergillus niger; experiment: Induction of GFP tagged PagsA expression in Aspergillus niger JvD1.1 at 104.2 ug/mL by fluorescence microscopy; type: functional, organism-based; method in brief: as §2
[4] = test system: Aspergillus niger; experiment: Antifungal activity against Aspergillus niger JvD1.1 at 104.2 ug/mL by microtiter plate; type: functional, organism-based; method in brief: as §1
[5] = test system: Aspergillus niger; experiment: Upregulation of Rho2-GTPase gene expression in Aspergillus niger relative to control; type: functional, organism-based
Method in brief: (§3)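 N402 conidia (5×10^9) were grown in 5 l fermentation medium, pH 3, 37 °C, 250 rpm in a bioreactor. After 5 h compound was added (water for controls); mycelium was harvested 1 h later. RNA was hybridized to A. niger Affymetrix GeneChips from two independent bioreactor runs. Genes with ≥1.5-fold change at p < 0.05 after normalization were counted as differentially expressed.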

[6] = test system: Aspergillus niger; experiment: Effect on morphological changes in Aspergillus niger N402 germlings assessed as germ tube elongation and branching at 5 ng/mL after 5 hrs; type: functional, organism-based
Method in brief: (§4)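 Compound or water control was added, then 1 h more at 37 °C. Adherent germlings were scored by microscopy, at least 50 per sample, as branched or unbranched. Branching index = branched/total germlings.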

[7] = test system: Aspergillus niger; experiment: Antifungal activity against Aspergillus niger RD6.47 by microtiter plate; type: functional, organism-based
Method in brief: (§5)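 Reporter germlings (cytoplasmic PagsA-GFP JvD1.1 or nuclear PagsA-H2B-GFP RD6.47), 2×10^4 conidia per well in 2× CM, pre-grown 6 h at 37 °C. A 2-fold dilution series (seven concentrations) was then added and plates were held 3 h at 30 °C. Adherent germlings were imaged, and growth inhibition was scored 0/1/2 from hyphal length.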

[8] = test system: Aspergillus niger; experiment: Induction of rhoB gene expression in Aspergillus niger by microarray analysis relative to control; type: functional
Method in brief: (§6)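 A. niger N402 conidia (5×10^9) grown in 5 L fermentation medium in a bioreactor at 37 °C, pH 3, 250 rpm. Drug in distilled H2O or H2O alone added at 5 h; mycelium harvested by filtration 1 h later and frozen in liquid nitrogen. cRNA hybridized to Affymetrix A. niger GeneChips, two independent bioreactor runs per condition; normalized, ≥1.5-fold change at p 0.05 cutoff.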

[9] = test system: Aspergillus niger; experiment: Effect on morphological changes in Aspergillus niger N402 germlings assessed as tip swelling at 5 ng/mL after 5 hrs; type: functional, organism-based
[10] = test system: Aspergillus niger; experiment: Induction of dppA gene expression in Aspergillus niger by microarray analysis relative to control; type: functional; method in brief: as §6
[11] = test system: Aspergillus niger; experiment: Induction of agtA gene expression in Aspergillus niger by microarray analysis relative to control; type: functional; method in brief: as §6
[12] = test system: Aspergillus niger; experiment: Induction of dfgC gene expression in Aspergillus niger by microarray analysis relative to control; type: functional; method in brief: as §6
[13] = test system: Aspergillus niger; experiment: Effect on increase sub apical branching in Aspergillus niger N402 germlings assessed as branching index at 5 ng/mL after 5 hrs; type: functional
Method in brief: (§7)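 N402 conidia (5×10^5) were germinated 5 h at 37 °C on coverslips in 5 ml liquid MM plus 0.003% yeast extract. Compound was added (water for controls) and culture continued 1 h at 37 °C. At least 50 adherent germlings were scored microscopically as branched or unbranched; branching index = branched/(branched + unbranched).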

[14] = test system: Aspergillus niger; experiment: Upregulation of agtA gene expression in Aspergillus niger relative to control; type: functional, organism-based; method in brief: as §3
[15] = test system: Aspergillus niger; experiment: Antifungal activity against Aspergillus niger RD6.47 at 25.6 ug/mL by microtiter plate; type: functional, organism-based; method in brief: as §5
[16] = test system: Aspergillus niger; experiment: Induction of GFP tagged PagsA-H2B expression in Aspergillus niger RD6.47 by fluorescence microscopy; type: functional, organism-based
Method in brief: (§8)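 Conidia of the agsA-promoter GFP reporters (2×10^4 per well, 2× CM) germinated 6 h at 37 °C, then were exposed 3 h at 30 °C to seven 2-fold serial dilutions. GFP in adherent germlings was read by fluorescence microscopy and scored 0 (basal), 1 (intermediate) or 2 (high). Positive control was a PgpdA-H2B-GFP strain; N402 was the negative control.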

[17] = test system: Aspergillus niger; experiment: Antifungal activity against Aspergillus niger JvD1.1 by microtiter plate; type: functional, organism-based; method in brief: as §5
[18] = test system: Aspergillus niger; experiment: Induction of gnaA gene expression in Aspergillus niger by microarray analysis relative to control; type: functional; method in brief: as §6
[19] = test system: Aspergillus niger; experiment: Induction of crhC gene expression in Aspergillus niger by microarray analysis relative to control; type: functional; method in brief: as §6
[20] = test system: Aspergillus niger; experiment: Induction of mkkA gene expression in Aspergillus niger by microarray analysis relative to control; type: functional; method in brief: as §6
[21] = test system: Aspergillus niger; experiment: Induction of dpmA gene expression in Aspergillus niger by microarray analysis relative to control; type: functional; method in brief: as §6
[22] = test system: Aspergillus niger; experiment: Induction of bgtB gene expression in Aspergillus niger by microarray analysis relative to control; type: functional; method in brief: as §6
[23] = test system: Aspergillus niger; experiment: Induction of lplB gene expression in Aspergillus niger by microarray analysis relative to control; type: functional; method in brief: as §6
[24] = test system: Aspergillus niger; experiment: Induction of gfaB gene expression in Aspergillus niger by microarray analysis relative to control; type: functional; method in brief: as §6
[25] = test system: Aspergillus niger; experiment: Induction of gfaA gene expression in Aspergillus niger by microarray analysis relative to control; type: functional; method in brief: as §6
[26] = test system: Aspergillus niger; experiment: Induction of GFP tagged PagsA-H2B expression in Aspergillus niger RD6.47 at 25.6 ug/mL by fluorescence microscopy; type: functional, organism-based; method in brief: as §8
[27] = test system: Aspergillus niger; experiment: Effect on morphological changes in Aspergillus niger N402 germlings assessed as germ tube elongation and branching at 5 ug/mL after 5 hrs; type: functional, organism-based; method in brief: as §4
[28] = test system: Aspergillus niger; experiment: Effect on morphological changes in Aspergillus niger JvD1.1 assessed as tip swelling; type: functional, organism-based
[29] = test system: Aspergillus niger; experiment: Effect on morphological changes in Aspergillus niger N402 germlings assessed as germ tube elongation and branching at 0.9 ug/mL after 5 hrs; type: functional, organism-based; method in brief: as §4
[30] = test system: Aspergillus niger; experiment: Effect on morphological changes in Aspergillus niger N402 germlings assessed as tip swelling at 5 ug/mL after 5 hrs; type: functional, organism-based
[31] = test system: Aspergillus niger; experiment: Induction of crhB gene expression in Aspergillus niger by microarray analysis relative to control; type: functional; method in brief: as §6
[32] = test system: Aspergillus niger; experiment: Induction of agsA expression in Aspergillus niger N402 germlings; type: functional, organism-based
Method in brief: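 RNA from 1 h-treated N402 bioreactor germlings (5 h pre-growth, FM pH 3, 37 °C) was hybridised to A. niger Affymetrix arrays, biological duplicate. Data were normalised; differential expression was taken as at least 1.5-fold change with p cutoff 0.05. Northern blots on the same RNA were used for validation.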

[33] = test system: Aspergillus niger; experiment: Induction of GFP tagged PagsA expression in Aspergillus niger JvD1.1 by fluorescence microscopy; type: functional, organism-based; method in brief: as §8
[34] = test system: Aspergillus niger; experiment: Effect on morphological changes in Aspergillus niger N402 germlings assessed as tip swelling at 0.9 ug/mL after 5 hrs; type: functional, organism-based
[35] = test system: Aspergillus niger; experiment: Effect on morphological changes in Aspergillus niger RD6.47 assessed as tip swelling; type: functional, organism-based
[36] = test system: Aspergillus niger; experiment: Induction of gelA gene expression in Aspergillus niger by microarray analysis relative to control; type: functional; method in brief: as §6
[37] = test system: Aspergillus niger; experiment: Effect on morphological changes in Aspergillus niger N402 germlings assessed as increase in germ tube; type: functional, organism-based
Method in brief: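 Bioreactor: 5×10^9 N402 conidia in 5 l fermentation medium, pH 3 controlled, 37 °C, 250 rpm. Compound in water (or water alone) added at 5 h, then 1 h further cultivation. At least 200 germlings per run were counted for germ tubes per germling and subapical branches. Mean ± S.D. from two independent runs.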

[38] = test system: Aspergillus niger; experiment: Induction of ugpA gene expression in Aspergillus niger by microarray analysis relative to control; type: functional; method in brief: as §6
[39] = test system: Aspergillus niger; experiment: Induction of GFP tagged PagsA expression in Aspergillus niger JvD1.1 at 25.6 ug/mL by fluorescence microscopy; type: functional, organism-based; method in brief: as §8
[40] = test system: Aspergillus niger; experiment: Induction of hocA gene expression in Aspergillus niger by microarray analysis relative to control; type: functional; method in brief: as §6
[41] = test system: Aspergillus niger; experiment: Induction of rapA gene expression in Aspergillus niger by microarray analysis relative to control; type: functional; method in brief: as §6
[42] = test system: Aspergillus niger; experiment: Induction of chsB gene expression in Aspergillus niger by microarray analysis relative to control; type: functional; method in brief: as §6
[43] = test system: Aspergillus niger; experiment: Effect on morphological changes in Aspergillus niger N402 germlings assessed as branching index at 50 ng/mL; type: functional; method in brief: as §7
[44] = test system: Aspergillus niger; experiment: Antifungal activity against Aspergillus niger JvD1.1 at 25.6 ug/mL by microtiter plate; type: functional, organism-based; method in brief: as §5
[45] = test system: Aspergillus niger; experiment: Induction of srgA gene expression in Aspergillus niger by microarray analysis relative to control; type: functional; method in brief: as §6
[46] = test system: Aspergillus niger; experiment: Induction of pgmB gene expression in Aspergillus niger by microarray analysis relative to control; type: functional; method in brief: as §6
[47] = test system: Aspergillus niger; experiment: Effect on morphological changes in Aspergillus niger N402 germlings assessed as branching index at 50 ug/mL; type: functional
[48] = test system: Aspergillus niger; experiment: Effect on increase sub apical branching in Aspergillus niger N402 germlings assessed as branching index at 5 ug/mL after 5 hrs; type: functional; method in brief: as §4
[49] = test system: Aspergillus niger; experiment: Induction of crhD gene expression in Aspergillus niger by microarray analysis relative to control; type: functional; method in brief: as §6

N#Cc1c[nH]cc1-c1cccc2c1OC(F)(F)O2
Activity [1]: Active | Activity [2]: Active | Activity [3]: Active | Activity [4]: Active

CC[C@H](C)C[C@H](C)CCCCCCCCC(=O)N[C@H]1C[C@@H](O)[C@@H](NCCN)NC(=O)[C@@H]2[C@@H](O)CCN2C(=O)[C@H]([C@H](O)CCN)NC(=O)[C@H]([C@H](O)[C@@H](O)c2ccc(O)cc2)NC(=O)[C@@H]2C[C@@H](O)CN2C(=O)[C@H]([C@@H](C)O)NC1=O [CASPOFUNGIN]
Activity [5]: Active | Activity [6]: Active | Activity [7]: Active | fold change (FC) [8]: 2.32 | Activity [9]: Active | fold change (FC) [10]: 2.62 | fold change (FC) [11]: 2.1 | fold change (FC) [12]: 2.4 | Activity [13]: 34.5% | Activity [14]: Active | Activity [15]: Active | Activity [16]: Active | Activity [17]: Active | fold change (FC) [18]: 3.18 | fold change (FC) [19]: 2.03 | fold change (FC) [20]: 2.03 | fold change (FC) [21]: 1.85 | fold change (FC) [22]: 1.77 | fold change (FC) [23]: 1.77 | fold change (FC) [24]: 7.98 | fold change (FC) [25]: 2.32 | Activity [26]: Active | Activity [27]: Active | Activity [28]: Active | Activity [29]: Active | Activity [30]: Active | fold change (FC) [31]: 2.58 | Activity [32]: Active | Activity [33]: Active | Activity [34]: Active | Activity [35]: Active | fold change (FC) [36]: 3.05 | Activity [37]: Active | fold change (FC) [38]: 1.64 | Activity [39]: Active | fold change (FC) [40]: 2.03 | fold change (FC) [41]: 2.16 | fold change (FC) [42]: 3.08 | Activity [43]: 43.7% | Activity [44]: Active | fold change (FC) [45]: 2.51 | fold change (FC) [46]: 1.95

CC(Cc1ccc(C(C)(C)C)cc1)CN1C[C@@H](C)O[C@@H](C)C1 (stereo partly specified) [FENPROPIMORPH]
Activity [6]: Active | Activity [9]: Active | Activity [1]: Active | Activity [47]: 30.5% | Activity [2]: Active | Activity [27]: Active | Activity [29]: Active | Activity [3]: Active | Activity [30]: Active | Activity [32]: Active | Activity [34]: Active | Activity [4]: Active | Activity [48]: 33% | Activity [37]: Active | fold change (FC) [49]: 1.51
